# Measured values from different studies.
# SMARCA2: SWI/SNF-related matrix-associated actin-dependent regulator of chromatin subfamily A member 2 (SMARCA2, Homo sapiens, UniProt P51531)
# BRAF V600E: Serine/threonine-protein kinase B-raf (BRAF, Homo sapiens, UniProt P15056, V600E)
Compound,target,assay,system,setting,quantity,value
CCC/C=C1\CCn2c1nc(=O)c1c(Cl)cccc12,SMARCA2,"thermal stability, DSF",,100 µM,ΔTm,4.61 °C
CCCOc1ccc(OC)c(F)c1C(=O)c1ccc(C(=O)N[C@@H]2CNC[C@H]2NC(=O)c2ccc3[nH]ncc3c2)cc1,"Muscle, skeletal receptor tyrosine-protein kinase (MUSK, Homo sapiens, UniProt O15146)","enzyme activity, inhibitor",,0.5 µM,remaining activity,20%
CCC(/C=C1\CCn2c1nc(=O)c1c(Cl)cccc12)CC,SMARCA2,"thermal stability, DSF",,100 µM,ΔTm,5.33 °C
Cc1ccc(C(=O)Nc2ccc(CN3CCN(C)CC3)c(C(F)(F)F)c2)cc1C#Cc1cnc2cccnn12,"Epidermal growth factor receptor (EGFR, Homo sapiens, UniProt P00533, del752-759)",cell-free assay,,23.5 nM,remaining signal,87%
Cc1ccc(C(CS(=O)(=O)c2ccccc2)=NN=C2N=C(c3ccc(C)cc3)CS2)cc1,BRAF V600E,"enzyme activity, inhibitor, ATP luminescence",,1 µM,inhibition,65%
CC(=O)N[C@H]1CSSC[C@@H](C(=O)N[C@@H](Cc2c[nH]c3ccccc23)C(N)=O)NC(=O)[C@H](Cc2ccccc2)NC(=O)[C@H](CCCNC(=N)N)NC1=O,"Melanocortin receptor 3 (MC3R, Homo sapiens, UniProt P41968)","cAMP, agonist",HEK293,3 min,Emax,0%
Nc1ncnc2occ(-c3ccc(NC(=O)Nc4cc(C(F)(F)F)ccc4F)cc3)c12,"Serine/threonine-protein kinase Nek5 (NEK5, Homo sapiens, UniProt Q6P3R8)","cell-free assay, inhibitor",,20 µM,remaining signal,0.95%
Cc1ccc(C(CS(=O)(=O)c2ccccc2)=NNc2nc(C)c(N=Nc3cccc(C)c3)s2)cc1,BRAF V600E,"enzyme activity, inhibitor, ATP luminescence",,1 µM,inhibition,81%
